Measured values: PMC6218153 (Journal of Alzheimer's Disease Reports, 2018)
Where no end group is shown, it is not given here.

Tests used:
[1] = PK study in plasma and CSF after single IV, SC or IN dose; assay type: in vivo, rat
Summary of the method: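 Cannulated rats (jugular vein, intracisternal; n = 6/route) received a single dose in PBS: IV or SC ~11 mg/kg over 1 min, or IN ~5.5 mg/kg, 10 μL per nostril at 6-min intervals over 18 min. K2EDTA plasma was taken pre-dose to 165 min and CSF pre-dose to 150/180 min. LC/MS/MS (ESI+, 1007.55 > 876.35) with noncompartmental PK; CL = Dose/AUC. CSF ratio = dose-normalised CSF AUC relative to IV.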

[2] = Metabolic stability in human plasma; assay type: in vitro ADME
Summary of the method: (§1)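 Test compound (100 μM stock in methanol) added to 1 μM final in plasma or brain homogenate (1:3 brain:PBS, w/v) and incubated at room temperature. Sampled at 15 and 30 min and 1, 2 and 4 h; time-zero samples pre-quenched with methanol. Proteins were methanol-precipitated; supernatant evaporated, reconstituted in 0.1% formic acid and analysed by LC/MS/MS. Duplicates per time point; results expressed as % of time 0.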

[3] = Metabolic stability in human brain homogenate; assay type: in vitro ADME
Summary of the method: as §1

[4] = rat, in vivo, 5.5 mg/kg, IN 5.5 mg/kg, CSF
[5] = rat, in vivo, inhaled or intranasal, 5.5 mg/kg, IN 5.5 mg/kg, plasma
[6] = rat, in vivo, sc, 11 mg/kg, SC 11 mg/kg, CSF
[7] = rat, in vivo, sc, 11 mg/kg, SC 11 mg/kg, plasma

DEEEDEEL [P8, DEEEDEEL]
P8 concentration in plasma ([1]; IV 11.0 mg/kg single dose, 130 min, Rat 3): 20.7 ng/mL | P8 concentration in CSF ([1]; IV 11.0 mg/kg single dose, 150 min, Rat 1): 4.88 ng/mL | P8 concentration in CSF ([1]; IV 11.0 mg/kg single dose, 150 min, Rat 2): 4.30 ng/mL | P8 concentration in CSF ([1]; IV 11.0 mg/kg single dose, 150 min, Rat 3): 3.57 ng/mL | P8 concentration in plasma ([1]; IV 11.0 mg/kg single dose, 165 min, Rat 1): 18.9 ng/mL | P8 concentration in plasma ([1]; IV 11.0 mg/kg single dose, 165 min, Rat 3): 9.72 ng/mL | P8 concentration in CSF ([1]; IV 11.0 mg/kg single dose, 180 min, Rat 1): 4.11 ng/mL | P8 concentration in CSF ([1]; IV 11.0 mg/kg single dose, 180 min, Rat 3): 1.06 ng/mL | P8 concentration in CSF ([1]; SC 11.0 mg/kg single dose, 10 min, Rat 1): 7.06 ng/mL | P8 concentration in CSF ([1]; SC 11.0 mg/kg single dose, 10 min, Rat 2): 22.6 ng/mL | P8 concentration in CSF ([1]; SC 11.0 mg/kg single dose, 10 min, Rat 3): 1.75 ng/mL | P8 concentration in CSF ([1]; SC 11.0 mg/kg single dose, 30 min, Rat 1): 25.2 ng/mL | P8 concentration in CSF ([1]; SC 11.0 mg/kg single dose, 30 min, Rat 2): 12.8 ng/mL | P8 concentration in CSF ([1]; SC 11.0 mg/kg single dose, 30 min, Rat 3): 8.03 ng/mL | P8 concentration in CSF ([1]; SC 11.0 mg/kg single dose, 60 min, Rat 1): 26.5 ng/mL | P8 concentration in CSF ([1]; SC 11.0 mg/kg single dose, 60 min, Rat 2): 17.1 ng/mL | P8 concentration in CSF ([1]; SC 11.0 mg/kg single dose, 60 min, Rat 3): 10.3 ng/mL | P8 concentration in plasma ([1]; SC 11.0 mg/kg single dose, 70 min, Rat 2): 4,150 ng/mL | P8 concentration in plasma ([1]; SC 11.0 mg/kg single dose, 70 min, Rat 3): 1,220 ng/mL | P8 concentration in plasma ([1]; SC 11.0 mg/kg single dose, 90 min, Rat 1): 2,600 ng/mL | P8 concentration in plasma ([1]; SC 11.0 mg/kg single dose, 90 min, Rat 2): 3,570 ng/mL | P8 concentration in plasma ([1]; SC 11.0 mg/kg single dose, 90 min, Rat 3): 908 ng/mL | P8 concentration in CSF ([1]; SC 11.0 mg/kg single dose, 100 min, Rat 1): 21.6 ng/mL | P8 concentration in CSF ([1]; SC 11.0 mg/kg single dose, 100 min, Rat 2): 16.3 ng/mL | P8 concentration in CSF ([1]; SC 11.0 mg/kg single dose, 100 min, Rat 3): 8.31 ng/mL | P8 concentration in plasma ([1]; SC 11.0 mg/kg single dose, 110 min, Rat 1): 2,120 ng/mL | P8 concentration in plasma ([1]; SC 11.0 mg/kg single dose, 110 min, Rat 2): 2,410 ng/mL | P8 concentration in plasma ([1]; SC 11.0 mg/kg single dose, 110 min, Rat 3): 804 ng/mL | P8 concentration in plasma ([1]; SC 11.0 mg/kg single dose, 130 min, Rat 1): 1,870 ng/mL | P8 concentration in plasma ([1]; SC 11.0 mg/kg single dose, 130 min, Rat 2): 3,030 ng/mL | P8 concentration in plasma ([1]; SC 11.0 mg/kg single dose, 130 min, Rat 3): 619 ng/mL | P8 concentration in CSF ([1]; SC 11.0 mg/kg single dose, 150 min, Rat 1): 11.8 ng/mL | P8 concentration in CSF ([1]; SC 11.0 mg/kg single dose, 150 min, Rat 2): 10.7 ng/mL | P8 concentration in CSF ([1]; SC 11.0 mg/kg single dose, 150 min, Rat 3): 5.71 ng/mL | P8 concentration in plasma ([1]; SC 11.0 mg/kg single dose, 165 min, Rat 1): 1,010 ng/mL | P8 concentration in plasma ([1]; SC 11.0 mg/kg single dose, 165 min, Rat 2): 1,600 ng/mL | P8 concentration in plasma ([1]; SC 11.0 mg/kg single dose, 165 min, Rat 3): 356 ng/mL | mean plasma exposure, SC relative to IN, corrected for dose ([1]; rat): 25 fold | percent of dose absorbed, SC relative to IN ([1]; rat): 25 fold | ratio or relative % F across the blood-brain barrier, % of the plasma concentrations ([1]; rat): < 1% | CSF Ratio (dose normalized CSF AUC of route / of IV dose) ([1]; rat, IN 5.5 mg/kg): 0.10±0.092 | Plasma: CSF Ratio (AUC) ([1]; rat, IN 5.5 mg/kg): 0.041±0.041 | Plasma: CSF Ratio (Cmax) ([1]; rat, IN 5.5 mg/kg): 0.064±0.093 | Tmax ([1]; rat, IN 5.5 mg/kg, CSF): 27 ± 29 min | CSF exposure as % of plasma exposure ([1]; rat, IV): about 0.5% | Plasma: CSF Ratio (AUC) ([1]; rat, IV 11 mg/kg): 0.0052±0.0015 | peak CSF Cmax ([1]; rat, IV 11 mg/kg, CSF, at the 10-min time point (first time point)): 65.6 ng/mL | t1/2 ([1]; rat, IV 11 mg/kg, plasma, terminal, 11 mg/kg): 21.9 ± 8.18 min | clearance as share of hepatic liver blood flow ([1]; rat, IV, based on a 70 mL/min/kg estimate): about 25% | CSF exposure as % of plasma exposure ([1]; rat, SC): about 0.5% | CSF Ratio (dose normalized CSF AUC of route / of IV dose) ([1]; rat, SC 11 mg/kg): 0.72±0.29 | Plasma: CSF Ratio (AUC) ([1]; rat, SC 11 mg/kg): 0.0055±0.00054 | Plasma: CSF Ratio (Cmax) ([1]; rat, SC 11 mg/kg): 0.0037±0.0005 | AUC [1, 4]: 5.5 ng·h/mL | Cmax [1, 4]: 12.4 ± 17.7 ng/mL | Tmax ([1]; rat, in vivo, 5.5 mg/kg, Tmax, IN 5.5 mg/kg, CSF): 26.7 min | bioavailability ([1]; rat, in vivo, inhaled or intranasal, 5.5 mg/kg): 2.8 ± 0.88% | AUC [1, 5]: 146 ng·h/mL | Cmax [1, 5]: 197 ± 62.7 ng/mL | Tmax ([1]; rat, in vivo, inhaled or intranasal, 5.5 mg/kg, Tmax, IN 5.5 mg/kg, plasma): 5 min | Vd ([1]; rat, in vivo, iv, 11 mg/kg): 0.546 ± 0.306 L/kg | clearance ([1]; rat, in vivo, iv, 11 mg/kg): 17.6 ± 5.65 mL/min/kg | AUC ([1]; rat, in vivo, iv, 11 mg/kg, IV 11 mg/kg, CSF): 54.5 ng·h/mL | AUC ([1]; rat, in vivo, iv, 11 mg/kg, IV 11 mg/kg, plasma): 11300 ng·h/mL | half-life ([1]; rat, in vivo, iv, 11 mg/kg, t1/2, rat, IV 11 mg/kg, plasma, terminal): 22 ± 8.2 min | bioavailability ([1]; rat, in vivo, sc, 11 mg/kg): 65 ± 21% | AUC [1, 6]: 39.7 ng·h/mL | AUC [1, 7]: 7380 ng·h/mL | Cmax [1, 6]: 19.8 ± 8.46 ng/mL | Cmax [1, 7]: 5390 ng/mL | Tmax ([1]; rat, in vivo, sc, 11 mg/kg, Tmax, SC 11 mg/kg, CSF): 43 min | Tmax ([1]; rat, in vivo, sc, 11 mg/kg, Tmax, SC 11 mg/kg, plasma): 25 min | half-life [2]: > 120 min | remaining at 2 h, 1 μM [2]: 63.1% | half-life ([3]; human brain homogenate, 1μM P8, room temperature): 120 min | remaining at 2 h, 1 μM ([3]; human, brain homogenate): 51.4%
